From ChEMBL document CHEMBL1135457 (J Med Chem, 2002)

Assays:
Androgen receptor = target: T1, Androgen receptor (Homo sapiens, UniProt P10275); assay: Displacement of [3H]DHT from human Androgen receptor
T1 sequence (P10275 whole entry): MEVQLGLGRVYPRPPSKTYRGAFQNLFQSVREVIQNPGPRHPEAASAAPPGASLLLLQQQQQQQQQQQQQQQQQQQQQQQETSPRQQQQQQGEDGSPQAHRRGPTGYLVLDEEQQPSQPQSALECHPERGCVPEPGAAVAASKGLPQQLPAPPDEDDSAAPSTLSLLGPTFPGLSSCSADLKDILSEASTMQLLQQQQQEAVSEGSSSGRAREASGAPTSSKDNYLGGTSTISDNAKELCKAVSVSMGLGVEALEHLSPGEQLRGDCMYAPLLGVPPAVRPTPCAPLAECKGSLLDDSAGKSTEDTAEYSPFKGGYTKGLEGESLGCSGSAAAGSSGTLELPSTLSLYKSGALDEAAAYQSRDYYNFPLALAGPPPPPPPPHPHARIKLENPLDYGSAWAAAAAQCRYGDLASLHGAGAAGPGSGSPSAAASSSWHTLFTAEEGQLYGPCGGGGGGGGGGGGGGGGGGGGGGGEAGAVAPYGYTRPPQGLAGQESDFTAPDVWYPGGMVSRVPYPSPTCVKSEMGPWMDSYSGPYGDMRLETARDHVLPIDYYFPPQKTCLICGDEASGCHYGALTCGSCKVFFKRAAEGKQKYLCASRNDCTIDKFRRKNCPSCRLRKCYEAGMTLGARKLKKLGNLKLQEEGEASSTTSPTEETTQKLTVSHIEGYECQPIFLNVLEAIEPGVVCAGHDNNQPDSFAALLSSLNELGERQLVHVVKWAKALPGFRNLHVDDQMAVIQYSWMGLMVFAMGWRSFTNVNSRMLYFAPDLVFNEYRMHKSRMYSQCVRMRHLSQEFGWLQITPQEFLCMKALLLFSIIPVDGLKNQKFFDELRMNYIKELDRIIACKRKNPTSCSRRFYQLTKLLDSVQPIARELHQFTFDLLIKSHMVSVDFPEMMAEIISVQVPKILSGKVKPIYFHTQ
In short: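 Whole-cell extract of Sf9 cells infected with baculovirus expressing human AR (MOI 2, harvested 48 h), sonicated in pH 7.2 HEPES/molybdate/glycerol buffer. Extract bound to hydroxylapatite with 1 nM [3H]DHT and compound (0.01 nM–30 μM) in triplicate, 1 h, 4 °C. Nonspecific binding from 10 μM unlabeled DHT. Filtration, scintillation counting, sigmoidal IC50, Cheng–Prusoff Ki (Kd 0.4 nM).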

[1] = target: T2, Progesterone receptor (Homo sapiens) (UniProt P06401)
T2 sequence (whole entry): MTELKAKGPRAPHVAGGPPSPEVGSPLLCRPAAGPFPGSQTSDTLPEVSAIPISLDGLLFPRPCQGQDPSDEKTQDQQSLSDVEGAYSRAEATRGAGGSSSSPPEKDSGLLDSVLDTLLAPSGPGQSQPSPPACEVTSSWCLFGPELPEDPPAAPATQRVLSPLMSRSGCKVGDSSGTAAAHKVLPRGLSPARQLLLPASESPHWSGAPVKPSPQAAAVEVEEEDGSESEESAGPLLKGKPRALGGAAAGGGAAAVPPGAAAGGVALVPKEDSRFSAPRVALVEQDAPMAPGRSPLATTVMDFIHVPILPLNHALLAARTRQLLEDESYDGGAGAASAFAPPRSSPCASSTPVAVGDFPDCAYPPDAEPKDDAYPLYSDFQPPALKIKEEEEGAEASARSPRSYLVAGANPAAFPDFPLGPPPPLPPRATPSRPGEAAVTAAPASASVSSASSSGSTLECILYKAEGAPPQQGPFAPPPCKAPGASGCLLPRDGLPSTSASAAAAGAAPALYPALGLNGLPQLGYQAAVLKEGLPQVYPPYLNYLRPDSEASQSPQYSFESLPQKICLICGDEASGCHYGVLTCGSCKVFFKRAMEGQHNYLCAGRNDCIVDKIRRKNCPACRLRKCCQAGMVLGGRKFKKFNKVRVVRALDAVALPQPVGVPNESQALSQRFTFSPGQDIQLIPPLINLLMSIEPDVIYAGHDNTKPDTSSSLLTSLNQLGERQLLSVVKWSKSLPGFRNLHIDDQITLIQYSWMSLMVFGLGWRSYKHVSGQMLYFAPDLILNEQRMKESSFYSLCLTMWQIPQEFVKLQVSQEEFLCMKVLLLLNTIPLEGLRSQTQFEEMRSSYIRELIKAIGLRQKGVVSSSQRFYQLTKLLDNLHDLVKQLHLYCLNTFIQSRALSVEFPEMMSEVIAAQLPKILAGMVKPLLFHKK

Row | Ki (Androgen receptor) [nM] | Kif [1] [nM] | Structure (SMILES)
1 | 650 |  | CC#C[C@@]1(O)CC[C@@]2(Cc3ccccc3)c3ccc(O)cc3CC[C@@H]2C1
2 |  | > 1000 | O=C1CC[C@@]2(Cc3ccccc3)c3ccc(O)cc3CC[C@@H]2C1
